ChEMBL document CHEMBL1139344, “Antagonists of the human A(2A) adenosine receptor. 4. Design, synthesis, and preclinical evaluation of 7-aryltriazolo[4,5-d]pyrimidines” (J Med Chem, 2009)
≈ marks a conversion by molar mass, not a printed value. Calls of active or inactive are those of the source. No cut-off for these calls is given here.

Assays:
Adenosine receptor A3 = target: T1, Adenosine receptor A3 (Homo sapiens, UniProt P0DMS8); experiment: Displacement of radioligand from human recombinant adenosine A3 receptor at 21 degC after 60 mins by cell-based microplate scintillation counting
T1 sequence (P0DMS8 whole entry): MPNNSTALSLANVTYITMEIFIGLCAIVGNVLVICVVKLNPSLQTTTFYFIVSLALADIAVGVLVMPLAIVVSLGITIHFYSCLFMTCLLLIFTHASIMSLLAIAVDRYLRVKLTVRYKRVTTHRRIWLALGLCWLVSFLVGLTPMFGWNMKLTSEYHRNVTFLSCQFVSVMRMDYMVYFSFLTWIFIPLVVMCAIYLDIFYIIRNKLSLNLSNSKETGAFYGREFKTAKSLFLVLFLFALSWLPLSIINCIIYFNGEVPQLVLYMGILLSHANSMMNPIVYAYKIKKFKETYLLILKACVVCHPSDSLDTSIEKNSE

Mus musculus [1] = experiment: Reversal of haloperidol-induced hypolocomotion in po dosed TO mouse assessed as minimal effective dose administered 15 mins prior to testing done for 60 mins; format: functional; details: read-out: MED
Method in brief: (§1)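 Haloperidol (0.2 mg/kg ip) used to induce hypolocomotion; antagonist given orally over 0.01-10 mg/kg in mouse and rat; activity scored as time spent active during a 60 min session; p < 0.05 versus vehicle (+haloperidol) control; minimal effective dose taken as lowest active dose.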

Adenosine receptor A2b = target: T2, Adenosine receptor A2b (Homo sapiens, UniProt P29275); experiment: Displacement of radioligand from human recombinant adenosine A2B receptor at 21 degC after 60 mins by cell-based microplate scintillation counting
T2 sequence (P29275 whole entry): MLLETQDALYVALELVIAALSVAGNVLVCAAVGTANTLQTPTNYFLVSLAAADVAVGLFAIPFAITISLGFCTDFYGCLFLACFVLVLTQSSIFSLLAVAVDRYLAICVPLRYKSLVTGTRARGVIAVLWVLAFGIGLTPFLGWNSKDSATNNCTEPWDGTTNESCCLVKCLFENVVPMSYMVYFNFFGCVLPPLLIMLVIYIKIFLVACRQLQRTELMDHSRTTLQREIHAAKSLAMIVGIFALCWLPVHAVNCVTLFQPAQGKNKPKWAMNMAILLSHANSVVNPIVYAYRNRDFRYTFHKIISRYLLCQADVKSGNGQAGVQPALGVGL

Adenosine receptor A1 = target: T3, Adenosine receptor A1 (Homo sapiens, UniProt P30542); experiment: Displacement of radioligand from human recombinant adenosine A1 receptor at 21 degC after 90 mins by cell-based microplate scintillation counting
T3 sequence (P30542 whole entry): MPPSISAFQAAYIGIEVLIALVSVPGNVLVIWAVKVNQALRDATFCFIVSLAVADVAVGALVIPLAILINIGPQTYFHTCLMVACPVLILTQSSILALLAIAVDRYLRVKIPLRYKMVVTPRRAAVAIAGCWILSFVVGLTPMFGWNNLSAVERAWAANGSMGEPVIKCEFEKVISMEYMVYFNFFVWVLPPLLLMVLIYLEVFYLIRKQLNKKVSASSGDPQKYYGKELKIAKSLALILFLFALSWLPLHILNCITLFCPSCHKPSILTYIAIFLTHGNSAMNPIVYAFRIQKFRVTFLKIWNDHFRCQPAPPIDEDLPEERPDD

Rattus norvegicus [2] = experiment: Reversal of haloperidol-induced hypolocomotion in po dosed Sprague-Dawley rat assessed as minimal effective dose administered 120 mins prior to testing done for 60 mins; format: functional; details: read-out: MED; method in brief: as §1
Rattus norvegicus [3] = experiment: Reversal of haloperidol-induced hypolocomotion in po dosed Sprague-Dawley rat assessed as time spent for locomotor activity administered 15 mins prior to testing done for 60 mins; format: functional, organism-based; method in brief: as §1
Mus musculus [4] = experiment: Reversal of haloperidol-induced hypolocomotion in po dosed TO mouse assessed as time spent for locomotor activity administered 120 mins prior to testing done for 60 mins; format: functional, organism-based; method in brief: as §1
Adenosine receptor A2a = Adenosine receptor A2a (Homo sapiens, UniProt P29274); experiment: Displacement of radioligand from human recombinant adenosine A2A receptor at 21 degC after 90 mins by cell-based microplate scintillation counting
Mus musculus [5] = experiment: Reversal of haloperidol-induced hypolocomotion in TO mouse assessed as time spent for locomotor activity at 1 mg/kg, po administered 15 mins prior to testing done for 60 mins; format: functional, organism-based; design: dose 1 mg/kg; method in brief: as §1
Rattus norvegicus [6] = experiment: Reversal of haloperidol-induced hypolocomotion in Sprague-Dawley rat assessed as time spent for locomotor activity at 30 mg/kg, po administered 120 mins prior and measured for 60 mins; format: functional, organism-based; design: dose 30 mg/kg
[7] = Aqueous solubility in phosphate buffered saline; format: physicochemical
Liver microsomes = experiment: Metabolic stability in rat liver microsomes after 30 mins; format: ADME, Microsome; details: 0.5 h
Method in brief: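 Turnover by rodent liver microsomes measured as percent turnover after 30 min.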

Mus musculus [8] = experiment: Reversal of haloperidol-induced hypolocomotion in TO mouse assessed as time spent for locomotor activity at 30 mg/kg, po administered 15 mins prior and measured for 60 mins; format: functional, organism-based; design: dose 30 mg/kg
[9] = Solubility at neutral pH; format: physicochemical

Adenosine receptor A2a, sequence (P29274 whole entry): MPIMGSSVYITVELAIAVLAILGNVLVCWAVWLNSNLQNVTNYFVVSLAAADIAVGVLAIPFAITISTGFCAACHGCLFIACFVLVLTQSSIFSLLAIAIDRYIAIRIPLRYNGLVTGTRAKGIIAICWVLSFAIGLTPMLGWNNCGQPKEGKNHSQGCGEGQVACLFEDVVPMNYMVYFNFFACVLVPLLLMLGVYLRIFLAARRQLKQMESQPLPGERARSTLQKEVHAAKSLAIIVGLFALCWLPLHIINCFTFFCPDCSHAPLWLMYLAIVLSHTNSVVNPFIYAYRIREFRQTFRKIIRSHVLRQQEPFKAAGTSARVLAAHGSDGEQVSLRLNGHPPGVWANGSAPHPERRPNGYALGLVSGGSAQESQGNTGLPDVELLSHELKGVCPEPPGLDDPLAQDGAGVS

Nc1nc(-c2ccco2)c2nnn(Cc3ccccc3N)c2n1
Ki (Adenosine receptor A3): 302 nM | minimal effective dose (Mus musculus [1]): 10 mg/kg | Ki (Adenosine receptor A2b): 123 nM | Ki (Adenosine receptor A1): 63 nM | minimal effective dose (Rattus norvegicus [2]): 10 mg/kg

Nc1nc(-c2ccco2)c2nnn(Cc3ccsc3)c2n1
Ki (Adenosine receptor A3): 136 nM | Activity (Rattus norvegicus [3]): inactive | Ki (Adenosine receptor A2b): 164 nM | Activity (Mus musculus [4]): inactive | Ki (Adenosine receptor A2a): 1.9 nM | Ki (Adenosine receptor A1): 78 nM

Nc1cccc(Cn2nnc3c(-c4ccco4)nc(N)nc32)c1
Activity (Mus musculus [5]): Active | Ki (Adenosine receptor A3): 792 nM | Ki (Adenosine receptor A2b): 270 nM | Ki (Adenosine receptor A2a): 2.5 nM | Ki (Adenosine receptor A1): 131 nM

Nc1ccc(Cn2nnc3c(-c4ccco4)nc(N)nc32)cc1
Activity (Mus musculus [5]): Active | Ki (Adenosine receptor A3): 752 nM | Ki (Adenosine receptor A2b): 46 nM | Ki (Adenosine receptor A2a): 1.5 nM | Ki (Adenosine receptor A1): 190 nM

Nc1nc(-c2ccco2)c2nnn(Cc3cccnc3)c2n1
Ki (Adenosine receptor A3): 1020 nM | Activity (Rattus norvegicus [3]): inactive | Ki (Adenosine receptor A2b): 225 nM | Activity (Mus musculus [4]): inactive | Ki (Adenosine receptor A2a): 14.5 nM | Ki (Adenosine receptor A1): 931 nM

CC(C)c1cc(Cn2nnc3c(-c4ccco4)nc(N)nc32)ccc1N
Ki (Adenosine receptor A3): 251 nM | Activity (Rattus norvegicus [3]): inactive | Ki (Adenosine receptor A2b): 397 nM | Activity (Mus musculus [4]): inactive | Ki (Adenosine receptor A2a): 1.5 nM | Ki (Adenosine receptor A1): 50 nM

CNc1ccc(Cn2nnc3c(-c4ccco4)nc(N)nc32)cc1
Activity (Mus musculus [5]): Active | Ki (Adenosine receptor A3): 636 nM | Ki (Adenosine receptor A2b): 181 nM | Ki (Adenosine receptor A2a): 1.6 nM | Ki (Adenosine receptor A1): 40 nM

Nc1nc(-c2ccco2)c2nnn(Cc3ccccc3F)c2n1
Activity (Rattus norvegicus [6]): inactive | Ki (Adenosine receptor A3): 440 nM | solubility [7]: 30 µM (≈ 9.31 µg/mL) | Stability (Liver microsomes): Stable | Activity (Mus musculus [8]): inactive | Ki (Adenosine receptor A2b): 109 nM | Ki (Adenosine receptor A2a): 2.7 nM | Ki (Adenosine receptor A1): 105 nM

Nc1nc(-c2ccco2)c2nnn(Cc3ccc([N+](=O)[O-])cc3)c2n1
Activity (Rattus norvegicus [6]): inactive | Ki (Adenosine receptor A3): 1230 nM | solubility [7]: 30 µM (≈ 10.1 µg/mL) | Stability (Liver microsomes): Stable | Activity (Mus musculus [8]): inactive | Ki (Adenosine receptor A2b): 440 nM | Ki (Adenosine receptor A2a): 28 nM | Ki (Adenosine receptor A1): 769 nM

N#Cc1ccc(Cn2nnc3c(-c4ccco4)nc(N)nc32)cc1
Activity (Rattus norvegicus [6]): inactive | Ki (Adenosine receptor A3): 1050 nM | solubility [7]: 30 µM (≈ 9.52 µg/mL) | Stability (Liver microsomes): Stable | Activity (Mus musculus [8]): inactive | Ki (Adenosine receptor A2b): 885 nM | Ki (Adenosine receptor A2a): 73 nM | Ki (Adenosine receptor A1): 738 nM

Cc1cc(Cn2nnc3c(-c4ccco4)nc(N)nc32)ccc1N.Cl.Cl
solubility [9]: 18 mg/mL

NC(=O)c1cccc(Cn2nnc3c(-c4ccco4)nc(N)nc32)c1
Activity (Rattus norvegicus [6]): inactive | Ki (Adenosine receptor A3): 2580 nM | solubility [7]: 30 µM (≈ 10.1 µg/mL) | Stability (Liver microsomes): Stable | Activity (Mus musculus [8]): inactive | Ki (Adenosine receptor A2b): 132 nM | Ki (Adenosine receptor A2a): 11.1 nM | Ki (Adenosine receptor A1): 700 nM

Nc1nc(-c2cc[nH]n2)c2nnn(Cc3ccccc3F)c2n1
Activity (Rattus norvegicus [6]): inactive | Ki (Adenosine receptor A3): 1290 nM | solubility [7]: 30 µM (≈ 9.31 µg/mL) | Stability (Liver microsomes): Stable | Activity (Mus musculus [8]): inactive | Ki (Adenosine receptor A2b): 1780 nM | Ki (Adenosine receptor A2a): 239 nM | Ki (Adenosine receptor A1): 1660 nM

Cc1ccccc1Cn1nnc2c(-c3ccco3)nc(N)nc21
Activity (Rattus norvegicus [6]): inactive | Ki (Adenosine receptor A3): 341 nM | solubility [7]: 30 µM (≈ 9.19 µg/mL) | Stability (Liver microsomes): Stable | Activity (Mus musculus [8]): inactive | Ki (Adenosine receptor A2b): 282 nM | Ki (Adenosine receptor A2a): 3 nM | Ki (Adenosine receptor A1): 183 nM

CS(=O)(=O)O.Cc1cc(Cn2nnc3c(-c4ccco4)nc(N)nc32)ccc1N
solubility [9]: 36 mg/mL

CC(C)NC(=O)c1cccc(Cn2nnc3c(-c4ccco4)nc(N)nc32)c1
Activity (Rattus norvegicus [6]): inactive | Ki (Adenosine receptor A3): 530 nM | solubility [7]: 30 µM (≈ 11.3 µg/mL) | Stability (Liver microsomes): Stable | Activity (Mus musculus [8]): inactive | Ki (Adenosine receptor A2b): 593 nM | Ki (Adenosine receptor A2a): 10.8 nM | Ki (Adenosine receptor A1): 733 nM

Cc1ccc(-c2nc(N)nc3c2nnn3Cc2ccccc2F)o1
Activity (Rattus norvegicus [6]): inactive | Ki (Adenosine receptor A3): 260 nM | solubility [7]: 30 µM (≈ 9.73 µg/mL) | Stability (Liver microsomes): Stable | Activity (Mus musculus [8]): inactive | minimal effective dose (Mus musculus [1]): 3 mg/kg | Ki (Adenosine receptor A2b): 6 nM | Ki (Adenosine receptor A2a): 2.1 nM | Ki (Adenosine receptor A1): 19 nM | minimal effective dose (Rattus norvegicus [2]): 3 mg/kg

Nc1nc(-c2cnn[nH]2)c2nnn(Cc3ccccc3F)c2n1
Activity (Rattus norvegicus [6]): inactive | Ki (Adenosine receptor A3): 2810 nM | solubility [7]: 30 µM (≈ 9.34 µg/mL) | Stability (Liver microsomes): Stable | Activity (Mus musculus [8]): inactive | Ki (Adenosine receptor A2b): 1290 nM | Ki (Adenosine receptor A2a): 400 nM | Ki (Adenosine receptor A1): 2960 nM

Nc1nc(-c2ccco2)c2nnn(Cc3cccc([N+](=O)[O-])c3)c2n1
Activity (Rattus norvegicus [6]): inactive | Ki (Adenosine receptor A3): 844 nM | solubility [7]: 30 µM (≈ 10.1 µg/mL) | Stability (Liver microsomes): Stable | Activity (Mus musculus [8]): inactive | Ki (Adenosine receptor A2b): 646 nM | Ki (Adenosine receptor A2a): 3.7 nM | Ki (Adenosine receptor A1): 231 nM

Nc1nc(-c2ccco2)c2nnn(Cc3cccs3)c2n1
Ki (Adenosine receptor A3): 123 nM | minimal effective dose (Mus musculus [1]): 30 mg/kg | Ki (Adenosine receptor A2b): 88 nM | Ki (Adenosine receptor A2a): 2.3 nM | Ki (Adenosine receptor A1): 117 nM | minimal effective dose (Rattus norvegicus [2]): 30 mg/kg

Nc1nc(-c2ccco2)c2nnn(Cc3ccccn3)c2n1
Ki (Adenosine receptor A3): 1080 nM | Activity (Rattus norvegicus [3]): inactive | Ki (Adenosine receptor A2b): 258 nM | Activity (Mus musculus [4]): inactive | Ki (Adenosine receptor A2a): 12 nM | Ki (Adenosine receptor A1): 1120 nM

CC(C)N(C)C(=O)c1cccc(Cn2nnc3c(-c4ccco4)nc(N)nc32)c1
Activity (Rattus norvegicus [6]): inactive | Ki (Adenosine receptor A3): 2470 nM | solubility [7]: 30 µM (≈ 11.7 µg/mL) | Stability (Liver microsomes): Stable | Activity (Mus musculus [8]): inactive | Ki (Adenosine receptor A2b): 937 nM | Ki (Adenosine receptor A2a): 22 nM | Ki (Adenosine receptor A1): 1130 nM

CCc1cc(Cn2nnc3c(-c4ccco4)nc(N)nc32)ccc1N
Ki (Adenosine receptor A3): 221 nM | Activity (Rattus norvegicus [3]): inactive | Ki (Adenosine receptor A2b): 118 nM | Activity (Mus musculus [4]): inactive | Ki (Adenosine receptor A2a): 1 nM | Ki (Adenosine receptor A1): 26 nM
